Legend:
Assay type in all cases: functional, cell-based
[1] = Cytotoxicity against human 518A2 cells assessed as cell survival after 96 hrs by sulforhodamine B assay; settings: 518A2, 96 h
In short: (§1)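 Cells in exponential growth were seeded at densities that avoided confluence and, after 24 h, exposed to serial compound dilutions (0-30 μM, DMSO ≤0.5% final) for 96 h. Cells were then fixed with 10% TCA at 4 °C, washed with water, and stained with 0.4% SRB for about 20 min. Excess dye was removed with 1% acetic acid, bound dye was taken up in 10 mM Tris base, and absorbance was read at 570 nm.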

A2780 = test: Cytotoxicity against human A2780 cells assessed as cell survival after 96 hrs by sulforhodamine B assay; settings: A2780, 96 h; in short: as §1
HT-29 = test: Cytotoxicity against human HT-29 cells assessed as cell survival after 96 hrs by sulforhodamine B assay; settings: HT-29, 96 h; in short: as §1
MCF7 = test: Cytotoxicity against human MCF7 cells assessed as cell survival after 96 hrs by sulforhodamine B assay; settings: MCF7, 96 h; in short: as §1
A549 = test: Cytotoxicity against human A549 cells assessed as cell survival after 96 hrs by sulforhodamine B assay; settings: A549, 96 h; in short: as §1
8505C = test: Cytotoxicity against human 8505C cells assessed as cell survival after 96 hrs by sulforhodamine B assay; in short: as §1

SMILES: CC1(C)CC[C@]2(C(=O)NCCN3CCCCC3)CC[C@]3(C)C(=CC[C@@H]4[C@@]5(C)CC[C@H](O)[C@@](C)(CO)[C@@H]5CC[C@]43C)[C@@H]2C1
- EC50 [1]: 3.7 µM
- EC50 (A2780): 1.8 µM
- EC50 (HT-29): 1.3 µM
- EC50 (MCF7): 6.5 µM
- EC50 (A549): 2.7 µM
- EC50 (8505C): 3.6 µM

SMILES: CC1(C)CC[C@]2(C(=O)OCc3ccccc3Br)CC[C@]3(C)C(=CC[C@@H]4[C@@]5(C)CC[C@H](O)[C@@](C)(CO)[C@@H]5CC[C@]43C)[C@@H]2C1
- EC50 [1]: 10.9 µM
- EC50 (A2780): 14.3 µM
- EC50 (HT-29): 14.3 µM
- EC50 (MCF7): 12.7 µM
- EC50 (A549): 13.2 µM
- EC50 (8505C): 7.8 µM

SMILES: CC1(C)CC[C@]2(C(=O)O)CC[C@]3(C)C(=CC[C@@H]4[C@@]5(C)CC[C@H](O)[C@@](C)(CO)[C@@H]5CC[C@]43C)[C@@H]2C1 [HEDERAGENIN]
- EC50 [1]: 34.9 µM
- EC50 (A2780): 19.9 µM
- EC50 (HT-29): 50 µM
- EC50 (MCF7): 25.7 µM
- EC50 (A549): 29 µM
- EC50 (8505C): 38 µM

SMILES: CC1(C)CC[C@]2(C(=O)OCc3c(F)cccc3F)CC[C@]3(C)C(=CC[C@@H]4[C@@]5(C)CC[C@H](O)[C@@](C)(CO)[C@@H]5CC[C@]43C)[C@@H]2C1
- EC50 [1]: 7.5 µM
- EC50 (A2780): 11.6 µM
- EC50 (HT-29): 12 µM
- EC50 (MCF7): 10.2 µM
- EC50 (A549): 11.7 µM
- EC50 (8505C): 8.7 µM

SMILES: CC1(C)CC[C@]2(C(=O)OCc3ccc(Br)cc3)CC[C@]3(C)C(=CC[C@@H]4[C@@]5(C)CC[C@H](O)[C@@](C)(CO)[C@@H]5CC[C@]43C)[C@@H]2C1
- EC50 [1]: 11.6 µM
- EC50 (A2780): 13.2 µM
- EC50 (HT-29): 13.7 µM
- EC50 (MCF7): 13.5 µM
- EC50 (A549): 13.5 µM
- EC50 (8505C): 8.6 µM

SMILES: CC1(C)CC[C@]2(C(=O)OCc3cccc([N+](=O)[O-])c3)CC[C@]3(C)C(=CC[C@@H]4[C@@]5(C)CC[C@H](O)[C@@](C)(CO)[C@@H]5CC[C@]43C)[C@@H]2C1
- EC50 [1]: 8.1 µM
- EC50 (A2780): 11.9 µM
- EC50 (HT-29): 12 µM
- EC50 (MCF7): 8.3 µM
- EC50 (A549): 8.1 µM
- EC50 (8505C): 6.6 µM

SMILES: CC1(C)CC[C@]2(C(=O)OCc3ccccc3)CC[C@]3(C)C(=CC[C@@H]4[C@@]5(C)CC[C@H](O)[C@@](C)(CO)[C@@H]5CC[C@]43C)[C@@H]2C1
- EC50 [1]: 7.8 µM
- EC50 (A2780): 9.7 µM
- EC50 (HT-29): 9.5 µM
- EC50 (MCF7): 7.9 µM
- EC50 (A549): 7 µM
- EC50 (8505C): 7.6 µM

SMILES: Cc1ccccc1COC(=O)[C@]12CCC(C)(C)C[C@H]1C1=CC[C@@H]3[C@@]4(C)CC[C@H](O)[C@@](C)(CO)[C@@H]4CC[C@@]3(C)[C@]1(C)CC2
- EC50 [1]: 9 µM
- EC50 (A2780): 12.9 µM
- EC50 (HT-29): 13.2 µM
- EC50 (MCF7): 11.3 µM
- EC50 (A549): 12.6 µM
- EC50 (8505C): 8.4 µM

SMILES: CC1(C)CC[C@]2(C(=O)NCCN3CCOCC3)CC[C@]3(C)C(=CC[C@@H]4[C@@]5(C)CC[C@H](O)[C@@](C)(CO)[C@@H]5CC[C@]43C)[C@@H]2C1
- EC50 [1]: > 30 µM
- EC50 (A2780): > 30 µM
- EC50 (HT-29): > 30 µM
- EC50 (MCF7): > 30 µM
- EC50 (A549): > 30 µM
- EC50 (8505C): > 30 µM

SMILES: CC1(C)CC[C@]2(C(=O)OCc3ccccc3Cl)CC[C@]3(C)C(=CC[C@@H]4[C@@]5(C)CC[C@H](O)[C@@](C)(CO)[C@@H]5CC[C@]43C)[C@@H]2C1
- EC50 [1]: 11.7 µM
- EC50 (A2780): 13.6 µM
- EC50 (HT-29): 13.5 µM
- EC50 (MCF7): 12.7 µM
- EC50 (A549): 13.6 µM
- EC50 (8505C): 9.5 µM

SMILES: Cc1ccc(COC(=O)[C@]23CCC(C)(C)C[C@H]2C2=CC[C@@H]4[C@@]5(C)CC[C@H](O)[C@@](C)(CO)[C@@H]5CC[C@@]4(C)[C@]2(C)CC3)cc1
- EC50 [1]: 11.8 µM
- EC50 (A2780): 14.7 µM
- EC50 (HT-29): 14.8 µM
- EC50 (MCF7): 13.7 µM
- EC50 (A549): 13.7 µM
- EC50 (8505C): 8.8 µM

SMILES: C#CCNC(=O)[C@]12CCC(C)(C)C[C@H]1C1=CC[C@@H]3[C@@]4(C)CC[C@H](O)[C@@](C)(CO)[C@@H]4CC[C@@]3(C)[C@]1(C)CC2
- EC50 [1]: 21.6 µM
- EC50 (A2780): 14.8 µM
- EC50 (HT-29): 17.3 µM
- EC50 (MCF7): 17 µM
- EC50 (A549): 16.8 µM
- EC50 (8505C): 22.1 µM

SMILES: C#CCOC(=O)[C@]12CCC(C)(C)C[C@H]1C1=CC[C@@H]3[C@@]4(C)CC[C@H](O)[C@@](C)(CO)[C@@H]4CC[C@@]3(C)[C@]1(C)CC2
- EC50 [1]: 12.4 µM
- EC50 (A2780): 17 µM
- EC50 (HT-29): 17.7 µM
- EC50 (MCF7): 15.4 µM
- EC50 (A549): 15.9 µM
- EC50 (8505C): 13.2 µM

SMILES: CC1(C)CC[C@]2(C(=O)OCc3ccc(Cl)cc3)CC[C@]3(C)C(=CC[C@@H]4[C@@]5(C)CC[C@H](O)[C@@](C)(CO)[C@@H]5CC[C@]43C)[C@@H]2C1
- EC50 [1]: 11.4 µM
- EC50 (A2780): 13 µM
- EC50 (HT-29): 13.5 µM
- EC50 (MCF7): 12.7 µM
- EC50 (A549): 9.8 µM
- EC50 (8505C): 8.1 µM

SMILES: CC1(C)CC[C@]2(C(=O)On3nnc4ccccc43)CC[C@]3(C)C(=CC[C@@H]4[C@@]5(C)CC[C@H](O)[C@@](C)(CO)[C@@H]5CC[C@]43C)[C@@H]2C1
- EC50 [1]: 8.6 µM
- EC50 (A2780): 8.8 µM
- EC50 (HT-29): 11.2 µM
- EC50 (MCF7): 7.7 µM
- EC50 (A549): 9.5 µM
- EC50 (8505C): 9.5 µM

Source: ChEMBL document CHEMBL3632609, “Hederagenin as a triterpene template for the development of new antitumor compounds” (Eur J Med Chem, 2015)
